Measured values: ChEMBL document CHEMBL1127092, “Crystal and molecular structure and in vitro antiproliferative and antitumor activity of two organotin (IV) carbohydrate compounds” (J Med Chem, 1993)

Legend:
Format in all cases: functional, cell-based, Mus musculus
MOPC 315 = test: Antitumor activity against MOPC315 cell line determined by reduction of the [3H]thymidine incorporation after a 24-h incubation period
How it was run: (§1)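 Mouse ascites tumor cells harvested 7 days after i.p. transplantation, washed, preincubated 4 h at 2.10^5 cells/mL in RPMI 1640 with 10% FCS and 1 mM glutamine under 5% CO2. Cells then exposed to compounds (ethanol stocks diluted in medium) for 24 h at 37°C. [3H]TdR (0.5 μCi) was added […] and cells were harvested 8 h later. Values are means of two experiments, each in 4-fold.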

P815 = test: Antitumor activity against P815 cell line determined by reduction of the [3H]thymidine incorporation after a 24-h incubation period; how it was run: as §1
L1210 = test: Antitumor activity against L1210 cell line determined by reduction of the [3H]thymidine incorporation after a 24-h incubation period; how it was run: as §1

IC50 (MOPC 315) [nM] | IC50 (P815) [nM] | IC50 (L1210) [nM] | Substance
> 5000 | > 5000 | > 5000 | 5-(2,2-Dimethyl-[1,3]dioxolan-4-yl)-2,2-dimethyl-6-[(triphenylstannanyl)-methyl]-tetrahydro-furo[2,3-d][1,3]dioxol-6-ol
670 | 540 | 760 | 5-(2,2-Dimethyl-[1,3]dioxolan-4-yl)-2,2-dimethyl-6-triphenylstannanyl-tetrahydro-furo[2,3-d][1,3]dioxol-6-ol
200 | 130 | 180 | TRIPHENYLTIN CHLORIDE
